How the values were obtained:
Format in all cases: functional
[1] = Anti-coagulation activity evaluated as activated partial thromboplastin time (APTT) of the non-sulfated compound determined for 25 ug/mL in pooled normal plasma
Summary of the method: (§1)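 Activated partial thromboplastin time was measured in pooled normal human plasma with a commercial liquid silica-activator APTT kit. Polymer was added to the plasma, and clotting time was recorded in seconds. Plasma without polymer served as the control, and heparin was the positive control.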

[2] = Anti-coagulation activity evaluated as activated partial thromboplastin time (APTT) of the sulfated compound determined for 25 ug/mL in pooled normal plasma; summary of the method: as §1
[3] = Anti-coagulation activity evaluated as activated partial thromboplastin time (APTT) determined for 25 ug/ml in pooled normal plasma; summary of the method: as §1
[4] = Anti-coagulation activity evaluated as activated partial thromboplastin time (APTT) determined for 250 ug/ml in pooled normal plasma; summary of the method: as §1

| Structure (SMILES) | APTT [1] | APTT [2] | APTT [3] | APTT [4] |
| --- | --- | --- | --- | --- |
| CCC(C)C(=O)N1C[C@@H](OS(=O)(=O)O)C[C@@H]1C(=O)O (stereo partly drawn) | 37 s | 100 s | – | – |
| CCC(C)C(=O)NCC(=O)O (stereo not drawn) | – | – | 40 s | – |
| CCC(C)C(=O)N[C@H](Cc1ccc(OS(=O)(=O)[O-])cc1)C(=O)[O-].[Na+].[Na+] (stereo partly drawn) | 35 s | 45 s | – | – |
| CCC(C)C(=O)N[C@H](Cc1ccccc1)C(=O)[O-].[Na+] (stereo partly drawn) | – | – | 56 s | 109 s |
| CCC(C)C(=O)N[C@H](Cc1c[nH]cn1)C(=O)[O-].[Na+] (stereo partly drawn) | – | – | 30 s | – |
| CCC(C)C(=O)N1C[C@@H](O)C[C@@H]1C(=O)O (relative stereo) | – | – | 37 s | – |
| CCC(C)C(=O)N[C@H](CCC(=O)[O-])C(=O)[O-].[Na+].[Na+] (stereo partly drawn) | – | – | 56 s | 75 s |
| CCC(C)C(=O)N[C@H](CO)C(=O)O (stereo partly drawn) | – | – | 39 s | – |
| CCC(C)C(=O)N1CCC[C@@H]1C(=O)[O-].[Na+] (stereo partly drawn) | – | – | 55 s | 109 s |
| CCC(C)C(=O)N[C@@H](C(=O)[O-])C(C)(C)C.[Na+] (stereo partly drawn) | – | – | 36 s | – |
| CCC(C)C(=O)N1C[C@H](O)C[C@@H]1C(=O)O (relative stereo) | – | – | 35 s | – |
| CCC(C)C(=O)N[C@H](CC(C)C)C(=O)[O-].[Na+] (stereo partly drawn) | – | – | 36 s | – |
| CCC(C)C(=O)N[C@H](Cc1ccc(O)cc1)C(=O)[O-].[Na+] (stereo partly drawn) | – | – | 32 s | – |
| CCC(C)C(=O)N1CC[C@H](OS(=O)(=O)O)C1 (stereo partly drawn) | 39 s | 32 s | – | – |
| CCC(C)C(=O)N[C@H](COS(=O)(=O)[O-])C(=O)[O-].[Na+].[Na+] (stereo partly drawn) | 32 s | 35 s | – | – |
| CCC(C)C(=O)N[C@H](CCCCN)C(=O)[O-].[Na+] (stereo partly drawn) | – | – | 33 s | – |

— ChEMBL document CHEMBL1132944, “Poly(N-acryl amino acids): a new class of biologically active polyanions” (2000)
